Measured values as given in ChEMBL document CHEMBL1687716, “Pharmacokinetics of L-arginine in adults with moderately severe malaria” (Antimicrob Agents Chemother, 2008).

Experiments:
Homo sapiens [1] = test: Toxicity in patient with severe malaria assessed as pain at drug infusion site at 3 to 12 g, iv for 30 mins via infusion pump; type: organism-based; conditions: in vivo, 0.5 h
Homo sapiens [2] = test: Toxicity in patient with severe malaria assessed as inflammation at 3 to 12 g, iv for 30 mins via infusion pump; type: organism-based; conditions: in vivo, 0.5 h
Homo sapiens [3] = test: Toxicity in patient with severe malaria assessed as effect on pulse rate at 3 to 12 g, iv for 30 mins via infusion pump measured during drug infusion; type: organism-based; conditions: in vivo, 0.5 h
Homo sapiens [4] = test: Toxicity in patient with severe malaria assessed as effect on pulse rate at 3 to 12 g, iv for 30 mins via infusion pump measured after drug infusion; type: organism-based; conditions: in vivo, 0.5 h
Homo sapiens [5] = test: Toxicity in patient with severe malaria assessed as effect on respiratory rate at 3 to 12 g, iv for 30 mins via infusion pump measured during drug infusion; type: organism-based; conditions: in vivo, 0.5 h
Homo sapiens [6] = test: Toxicity in patient with severe malaria assessed as effect on respiratory rate at 3 to 12 g, iv for 30 mins via infusion pump measured after drug infusion; type: organism-based; conditions: in vivo, 0.5 h
Homo sapiens [7] = test: Toxicity in patient with severe malaria assessed as decrease of systolic blood pressure at 3 to 6 g, iv for 30 mins via infusion pump; type: organism-based, Artery; conditions: in vivo, 0.5 h
Procedure, shortened: (§1)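 In adults with malaria on IV quinine, 10 per dose, systolic and diastolic blood pressure were recorded at baseline and immediately at the end of a 30-min IV L-arginine infusion (in saline, 10% or less). They were followed afterward to check return to baseline. Mean change was given with 95% CI and P value.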

Homo sapiens [8] = test: Toxicity in patient with severe malaria assessed as decrease of diastolic blood pressure at 3 to 6 g, iv for 30 mins via infusion pump; type: organism-based, Artery; conditions: in vivo, 0.5 h; procedure, shortened: as §1
Homo sapiens [9] = test: Toxicity in patient with severe malaria assessed as decrease of systolic blood pressure at 12 g, iv for 30 mins via infusion pump; type: organism-based, Artery; conditions: in vivo, 0.5 h; procedure, shortened: as §1
Homo sapiens [10] = test: Toxicity in patient with severe malaria assessed as decrease of diastolic blood pressure at 12 g, iv for 30 mins via infusion pump; type: organism-based, Artery; conditions: in vivo, 0.5 h; procedure, shortened: as §1
[11] = Plasma concentration in patient with severe malaria at 3 g, iv for 30 mins via infusion pump; type: ADME, organism-based; conditions: human
Procedure, shortened: (§2)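 Adults with moderately severe malaria, all on IV quinine, were placed in groups of 10 per dose. L-arginine was diluted in normal saline to 10% or less and given IV through an antecubital cannula over 30 min. Plasma was taken at 8–11 time points up to 24 h, separated within 30 min and stored at −70°C. Samples were ethanol-deproteinized with norleucine as internal standard, AccQFluor-derivatized and measured by HPLC. Peak was taken after the end of infusion.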

[12] = Plasma concentration in patient with severe malaria at 6 g, iv for 30 mins via infusion pump; type: ADME, organism-based; conditions: human; procedure, shortened: as §2
[13] = Plasma concentration in patient with severe malaria at 12 g, iv for 30 mins via infusion pump; type: ADME, organism-based; conditions: human; procedure, shortened: as §2
[14] = Primary phase half life in patient with severe malaria administered as iv for 30 mins via infusion pump; type: ADME, organism-based; conditions: human, in vivo, read-out: alphat1/2
Procedure, shortened: (§3)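 Half-lives came from a population model fitted in NONMEM (FOCE with interaction) to plasma HPLC levels from infused patients and from patients not given L-arginine. The model was two-compartment linear with first-order elimination and combined proportional and additive residual error. Baseline and natural recovery were fitted by a second-order polynomial. CV% was estimated by simulation assuming a log-normal distribution.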

[15] = Terminal half life in patient with severe malaria administered as iv for 30 mins via infusion pump; type: ADME, organism-based; conditions: human, in vivo, read-out: beta t1/2 (converted); procedure, shortened: as §3

In the case of `N=C(N)NCCC[C@H](N)C(=O)O` [ARGININE], the Activity (Homo sapiens [1]) is reported as “Non-toxic”, the Activity (Homo sapiens [2]) is reported as “Non-toxic” and the Activity (Homo sapiens [3]) is reported as “Non-toxic”. For the same compound, the Activity (Homo sapiens [4]) was “Non-toxic”, the Activity (Homo sapiens [5]) was “Non-toxic” and the Activity (Homo sapiens [6]) was “Non-toxic”. The Activity (Homo sapiens [7]) was “Non-toxic”, the Activity (Homo sapiens [8]) was “Non-toxic” and the Activity (Homo sapiens [9]) was 5 mmHg. It also gave an Activity (Homo sapiens [10]) of 5 mmHg, a concentration at 0.5 h [11] of 288 µM and a concentration at 0.5 h [12] of 809 µM. For the same compound, the concentration at 0.5 h [13] was 1310 µM, the half-life [14] was 0.25 h and the half-life [15] was 3.75 h.
